Reference: ChEMBL document CHEMBL1146459, “Production of biologically active taxoids by a callus culture of Taxus cuspidata” (2004)

Columns and labels:
[1] = Reversal of multidrug resistance in human 2780AD cells assessed as [3H]vincristine accumulation at 0.1 ug/mL after 2 hrs relative to verapamil; format: functional, A2780 ADR
SK-OV-3 = test: Growth inhibition of human SKOV3 cells after 48 hrs by SRB assay; format: functional; settings: SK-OV-3, 48 h
SF-268 = test: Growth inhibition of human SF268 cells after 48 hrs by SRB assay; format: functional; settings: SF-268, 48 h
MKN-45 = test: Growth inhibition of human MKN45 cells after 48 hrs by SRB assay; format: functional; settings: MKN-45, 48 h
KM12 = test: Growth inhibition of human KM12 cells after 48 hrs by SRB assay; format: functional; settings: KM12, 48 h
[2] = Reversal of multidrug resistance in human 2780AD cells assessed as [3H]vincristine accumulation at 10 ug/mL after 2 hrs relative to verapamil; format: functional, A2780 ADR
OVCAR-8 = test: Growth inhibition of human OVCAR8 cells after 48 hrs by SRB assay; format: functional; settings: OVCAR-8, 48 h
DMS-273 = test: Growth inhibition of human DMS273 cells after 48 hrs by SRB assay; format: functional; settings: DMS-273, 48 h
[3] = Growth inhibition of human BSY1 cells after 48 hrs by SRB assay; format: functional; settings: BSY-1, 48 h
DU-145 = test: Growth inhibition of human DU145 cells after 48 hrs by SRB assay; format: functional; settings: DU-145, 48 h
[4] = Growth inhibition of human MKN1 cells after 48 hrs by SRB assay; format: functional; settings: MKN-1, 48 h
LOX IMVI = test: Growth inhibition of human LOXIMVI cells after 48 hrs by SRB assay; format: functional
[5] = Reversal of multidrug resistance in human 2780AD cells assessed as [3H]vincristine accumulation at 10 ug/mL after 2 hrs relative to control; format: functional, A2780 ADR
In short: (§1)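 Multidrug-resistant human ovarian cancer 2780AD cells were exposed to taxoids at 0.1, 1 or 10 µg/mL. Radiolabelled vincristine accumulated in the cells was measured as dpm/well, using means of triplicate determinations. Results are expressed as % of vincristine accumulated relative to the control experiment. They were also scored on a seven-level index according to the range of relative accumulation.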

PC-3 = test: Growth inhibition of human PC3 cells after 48 hrs by SRB assay; format: functional; settings: PC-3, 48 h
HCC 2998 = test: Growth inhibition of human HCC2998 cells after 48 hrs by SRB assay; format: functional; settings: HCC 2998, 48 h
MKN-7 = test: Growth inhibition of human MKN7 cells after 48 hrs by SRB assay; format: functional; settings: MKN-7, 48 h
HT-29 = test: Growth inhibition of human HT-29 cells after 48 hrs by SRB assay; format: functional; settings: HT-29, 48 h
[6] = Reversal of multidrug resistance in human 2780AD cells assessed as [3H]vincristine accumulation at 0.1 ug/mL after 2 hrs relative to control; format: functional, A2780 ADR; in short: as §1
[7] = Growth inhibition of human RXF631L cells after 48 hrs by SRB assay; format: functional; settings: RXF 631, 48 h
St-4 = test: Growth inhibition of human St-4 cells after 48 hrs by SRB assay; format: functional; settings: St-4, 48 h
SF-295 = test: Growth inhibition of human SF295 cells after 48 hrs by SRB assay; format: functional; settings: SF-295, 48 h
OVCAR-5 = test: Growth inhibition of human OVCAR5 cells after 48 hrs by SRB assay; format: functional; settings: OVCAR-5, 48 h
[8] = read-out: LC50 (the source's name)
[9] = read-out: pLC50 (the source's name) (converted)

C=C1[C@@H](OC(C)=O)CC[C@@]2(C)C[C@H](OC(C)=O)C3=C(C)C[C@H](OC(=O)C(C)CC)[C@@H]([C@@H](OC(C)=O)[C@H]12)C3(C)C (stereo partly specified)
Activity [1]: 95% | GI50 (SK-OV-3; read-out: GI50): 68 µM | CC50 (SK-OV-3; [8]): > 100 µM | TGI (SK-OV-3; read-out: TGI): > 100 µM | GI50 (SK-OV-3; read-out: pGI50 (converted)): 69.2 µM | CC50 (SK-OV-3; [9]): 100 µM | TGI (SK-OV-3; read-out: pTGI (converted)): 100 µM | GI50 (SF-268; read-out: GI50): 74 µM | CC50 (SF-268; [8]): > 100 µM | TGI (SF-268; read-out: TGI): > 100 µM | GI50 (SF-268; read-out: pGI50 (converted)): 74.1 µM | CC50 (SF-268; [9]): 100 µM | TGI (SF-268; read-out: pTGI (converted)): 100 µM | GI50 (MKN-45; read-out: GI50): 27 µM | CC50 (MKN-45; [8]): > 100 µM | TGI (MKN-45; read-out: TGI): > 100 µM | GI50 (MKN-45; read-out: pGI50 (converted)): 26.9 µM | CC50 (MKN-45; [9]): 100 µM | TGI (MKN-45; read-out: pTGI (converted)): 100 µM | GI50 (KM12; read-out: GI50): 42 µM | CC50 (KM12; [8]): > 100 µM | TGI (KM12; read-out: TGI): > 100 µM | GI50 (KM12; read-out: pGI50 (converted)): 41.7 µM | CC50 (KM12; read-out: pLC50 (converted)): > 100 µM | TGI (KM12; read-out: pTGI (converted)): 100 µM | Activity [2]: 132% | GI50 (OVCAR-8; read-out: GI50): 37 µM | CC50 (OVCAR-8; [8]): > 100 µM | TGI (OVCAR-8; read-out: TGI): > 100 µM | GI50 (OVCAR-8; read-out: pGI50 (converted)): 37.2 µM | TGI (OVCAR-8; read-out: pTGI (converted)): 100 µM | GI50 (DMS-273; read-out: GI50): 22 µM | CC50 (DMS-273; [8]): > 100 µM | TGI (DMS-273; read-out: TGI): > 100 µM | GI50 (DMS-273; read-out: pGI50 (converted)): 22.4 µM | CC50 (DMS-273; [9]): 100 µM | TGI (DMS-273; read-out: pTGI (converted)): 100 µM | GI50 ([3]; read-out: GI50): 30 µM | CC50 [3, 8]: > 100 µM | TGI ([3]; read-out: TGI): > 100 µM | GI50 ([3]; read-out: pGI50 (converted)): 30.2 µM | TGI ([3]; read-out: pTGI (converted)): 100 µM | GI50 (DU-145; read-out: GI50): 33 µM | CC50 (DU-145; [8]): > 100 µM | TGI (DU-145; read-out: TGI): > 100 µM | GI50 (DU-145; read-out: pGI50 (converted)): 32.4 µM | CC50 (DU-145; [9]): 100 µM | TGI (DU-145; read-out: pTGI (converted)): 100 µM | GI50 ([4]; read-out: GI50): 49 µM | CC50 [4, 8]: > 100 µM | TGI ([4]; read-out: TGI): > 100 µM | GI50 ([4]; read-out: pGI50 (converted)): 49 µM | TGI ([4]; read-out: pTGI (converted)): 100 µM | GI50 (LOX IMVI; read-out: GI50): 35 µM | CC50 (LOX IMVI; [8]): > 100 µM | TGI (LOX IMVI; read-out: TGI): > 100 µM | GI50 (LOX IMVI; read-out: pGI50 (converted)): 34.7 µM | CC50 (LOX IMVI; [9]): 100 µM | TGI (LOX IMVI; read-out: pTGI (converted)): 100 µM | Activity [5]: 701% | GI50 (PC-3; read-out: GI50): 20 µM | CC50 (PC-3; [8]): > 100 µM | TGI (PC-3; read-out: TGI): > 100 µM | GI50 (PC-3; read-out: pGI50 (converted)): 20 µM | TGI (PC-3; read-out: pTGI (converted)): 100 µM | GI50 (HCC 2998; read-out: GI50): 27 µM | CC50 (HCC 2998; [8]): > 100 µM | TGI (HCC 2998; read-out: TGI): > 100 µM | GI50 (HCC 2998; read-out: pGI50 (converted)): 27.5 µM | CC50 (HCC 2998; [9]): 100 µM | TGI (HCC 2998; read-out: pTGI (converted)): 100 µM | GI50 (MKN-7; read-out: GI50): 18 µM | CC50 (MKN-7; [8]): > 100 µM | TGI (MKN-7; read-out: TGI): 93 µM | GI50 (MKN-7; read-out: pGI50 (converted)): 18.2 µM | CC50 (MKN-7; [9]): 100 µM | TGI (MKN-7; read-out: pTGI (converted)): 93.3 µM | GI50 (HT-29; read-out: GI50): 28 µM | CC50 (HT-29; [8]): > 100 µM | TGI (HT-29; read-out: TGI): > 100 µM | GI50 (HT-29; read-out: pGI50 (converted)): 27.5 µM | CC50 (HT-29; read-out: pLC50 (converted)): > 100 µM | TGI (HT-29; read-out: pTGI (converted)): 100 µM | Activity [6]: 111% | GI50 ([7]; read-out: GI50): 25 µM | CC50 [7, 8]: > 100 µM | TGI ([7]; read-out: TGI): > 100 µM | GI50 ([7]; read-out: pGI50 (converted)): 24.5 µM | CC50 [7, 9]: 100 µM | TGI ([7]; read-out: pTGI (converted)): 100 µM | GI50 (St-4; read-out: GI50): 33 µM | CC50 (St-4; [8]): > 100 µM | TGI (St-4; read-out: TGI): > 100 µM | GI50 (St-4; read-out: pGI50 (converted)): 33.1 µM | CC50 (St-4; [9]): 100 µM | TGI (St-4; read-out: pTGI (converted)): 100 µM | GI50 (SF-295; read-out: GI50): 21 µM | CC50 (SF-295; [8]): > 100 µM | TGI (SF-295; read-out: TGI): > 100 µM | GI50 (SF-295; read-out: pGI50 (converted)): 21.4 µM | TGI (SF-295; read-out: pTGI (converted)): 100 µM | GI50 (OVCAR-5; read-out: GI50): 48 µM | CC50 (OVCAR-5; [8]): > 100 µM | TGI (OVCAR-5; read-out: TGI): > 100 µM | GI50 (OVCAR-5; read-out: pGI50 (converted)): 47.9 µM | TGI (OVCAR-5; read-out: pTGI (converted)): 100 µM
